Measured values from different studies.
Protocols differ between the studies behind these lines.
Effect on: microbial growth

O=C(O)COc1ccc(Oc2ccc(-c3noc(-c4ccc(O)cc4)n3)cc2)cc1  MIC (Clostridioides difficile; broth dilution; 48 h): 50 µg/mL
Cc1ccc(C)n1-c1ccc(-c2nnc(S)s2)cc1  MIC (Saccharomyces cerevisiae; broth dilution; ATCC9763): 62.5 µg/mL
O=C(O)Cc1ccccc1Oc1ccc(-c2noc(-c3ccc(O)cc3)n2)cc1  MIC (Clostridioides difficile; broth dilution; 48 h): > 50 µg/mL
Cc1ccc(C)n1-c1ccc(-c2nnc(-c3c(Cl)cccc3Cl)[nH]2)cc1  MIC (Saccharomyces cerevisiae; broth dilution; ATCC9763): 2 µg/mL
C[C@@H]1[C@H](O)[C@@H](C)/C=C/C=C/C=C/C=C/C=C/C=C/C=C/[C@H](O[C@@H]2O[C@H](C)[C@@H](O)[C@H](N)[C@@H]2O)C[C@@H]2O[C@](O)(C[C@@H](O)C[C@@H](O)[C@H](O)CC[C@@H](O)C[C@@H](O)CC(=O)O[C@H]1C)C[C@H](O)[C@H]2C(=O)O  MIC (Saccharomyces cerevisiae): 0.5 µg/mL
CC(C)(C)C(=O)C(Oc1ccc(Cl)cc1)n1ccnc1 (centres unmarked)  MIC (Saccharomyces cerevisiae): 20 to 25 µM
Cc1cc(=O)[nH]n1C(=O)c1ccc(-n2c(C)ccc2C)cc1  MIC (Saccharomyces cerevisiae; broth dilution; ATCC9763): 250 µg/mL
CC1(C)S[C@@H]2[C@H](NC(=O)[C@H](N)c3ccccc3)C(=O)N2[C@H]1C(=O)O  MIC (Shigella sonnei; broth dilution; ATCC25931): 4 µg/mL
Cl.Oc1ccc(-c2nc(-c3ccc(Oc4ccc5c(c4)CNCC5)cc3)no2)cc1  MIC (Clostridioides difficile; broth dilution; 48 h): 4 µg/mL
O=[N+]([O-])c1cc(-c2nc(-c3ccc(Oc4ccc(C(F)(F)F)cc4)cc3)no2)cnc1O  MIC (Clostridioides difficile; broth dilution; ATCC43255; 48 h): 2 to 4 µg/mL
CC(CN)c1ccc(Oc2ccc(-c3noc(-c4ccc(O)cc4)n3)cc2)cc1.Cl (racemic)  MIC (Clostridioides difficile; broth dilution; 48 h): 16 µg/mL
Cc1ccc(C)n1-c1ccc(-c2nnc(-c3ccc(O)cc3)[nH]2)cc1  MIC (Saccharomyces cerevisiae; broth dilution; ATCC9763): 31.2 µg/mL
CC/C(=C(\c1ccccc1)c1ccc(OCCN(C)C)cc1)c1ccccc1  MIC (Saccharomyces cerevisiae): 20 to 25 µM
O=C(O)COc1cccc(Oc2ccc(-c3noc(-c4ccc(O)cc4)n3)cc2)c1  MIC (Clostridioides difficile; broth dilution; 48 h): 50 µg/mL
Cc1ncc([N+](=O)[O-])n1CCO  MIC (Clostridioides difficile; broth dilution; R20291): > 0.5 µg/mL
Cc1ccc(C)n1-c1ccc(-c2nnc(-c3ccc(N(C)C)cc3)[nH]2)cc1  MIC (Saccharomyces cerevisiae; broth dilution; ATCC9763): 62.5 µg/mL
Oc1ccc(-c2nc(-c3ccc(Oc4ccccc4CBr)cc3)no2)cc1  MIC (Clostridioides difficile; broth dilution; ATCC43255; 48 h): 8 to 128 µg/mL
